From ChEMBL document CHEMBL3414546, “Design, synthesis and structure-activity relationship of oxazolidinone derivatives containing novel S4 ligand as FXa inhibitors” (Eur J Med Chem, 2015)
Converted amounts (≈) assume the structure as drawn.

Assays:
Coagulation factor X [1] = biological target: T1, Coagulation factor X (Homo sapiens, UniProt P00742); assay: Inhibition of human F10a using S-2765 as substrate at 0.1 uM after 45 mins by spectra max analysis relative to control
Method in brief: (§1)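 Purified human FXa (10 ng) was used with chromogenic substrate S-2765 at 500 µM in 50 mM Tris-HCl pH 7.5, […], 1 mM CaCl2 and 2.5% DMSO (final). Compound was incubated for 45 min at 37 °C, and absorbance was read at 405 nm. Percent inhibition came from reaction velocity versus DMSO control. IC50 was taken from a plot of inhibition against concentration.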

Coagulation factor X [2] = biological target: T1, Coagulation factor X; assay: Inhibition of F10a in human plasma assessed as doubling of activated partial thromboplastin time
Method in brief: (§2)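 Plasma came from human volunteer or rabbit blood anticoagulated with 3.8% sodium citrate and centrifuged at 2000 g for 10 min. The DMSO stock was serially diluted in plasma. Clotting time was measured on control plasma and on plasma with five to seven inhibitor concentrations. The concentration doubling clotting time was estimated from the concentration-response curve.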

Coagulation factor X [3] = biological target: T1, Coagulation factor X; assay: Inhibition of F10a in human plasma assessed as doubling of prothombin time
Method in brief: (§3)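 Citrated (3.8% sodium citrate) blood from healthy human volunteers or rabbit was spun at 2000 g for 10 min. The DMSO stock was diluted in plasma, 5–7 inhibitor concentrations were tested, and prothrombin time was read with Thromborel-S on an automated temperature-controlled coagulometer in duplicate. PTCT2 (the concentration doubling clotting time) came from regression of the concentration-response curve.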

Coagulation factor X [4] = biological target: T2, Coagulation factor X (Oryctolagus cuniculus, UniProt O19045); assay: Inhibition of F10a in rabbit plasma assessed as doubling of prothombin time; method in brief: as §3
T2 sequence (O19045 whole entry): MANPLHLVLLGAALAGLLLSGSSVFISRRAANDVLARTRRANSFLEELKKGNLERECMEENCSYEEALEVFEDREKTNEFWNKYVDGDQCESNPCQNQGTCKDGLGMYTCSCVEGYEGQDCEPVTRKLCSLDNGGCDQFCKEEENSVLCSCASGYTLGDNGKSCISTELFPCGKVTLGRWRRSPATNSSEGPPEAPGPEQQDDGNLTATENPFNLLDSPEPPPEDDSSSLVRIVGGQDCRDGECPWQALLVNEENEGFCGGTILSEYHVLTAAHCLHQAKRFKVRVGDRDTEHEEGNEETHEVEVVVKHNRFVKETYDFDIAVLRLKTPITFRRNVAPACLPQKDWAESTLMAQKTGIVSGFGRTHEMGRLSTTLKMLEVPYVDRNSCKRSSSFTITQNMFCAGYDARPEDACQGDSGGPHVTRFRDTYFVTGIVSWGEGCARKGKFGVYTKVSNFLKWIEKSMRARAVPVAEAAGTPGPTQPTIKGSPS

Coagulation factor X [5] = biological target: T2, Coagulation factor X; assay: Inhibition of F10a in rabbit plasma assessed as doubling of activated partial thromboplastin time; method in brief: as §2
Coagulation factor X [6] = biological target: T1, Coagulation factor X; assay: Inhibition of human F10a using S-2765 as substrate after 45 mins by spectra max analysis; method in brief: as §1
[7] = Solubility of the compound by Chinese pharmacopoeia 2010 edition of the second collection method; format: physicochemical

T1 sequence (P00742 41-179 limits assumed): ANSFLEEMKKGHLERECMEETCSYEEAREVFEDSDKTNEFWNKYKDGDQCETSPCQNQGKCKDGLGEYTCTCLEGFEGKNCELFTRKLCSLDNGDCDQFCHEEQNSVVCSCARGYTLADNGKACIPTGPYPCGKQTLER
T1 sequence (P00742 235-488 limits assumed): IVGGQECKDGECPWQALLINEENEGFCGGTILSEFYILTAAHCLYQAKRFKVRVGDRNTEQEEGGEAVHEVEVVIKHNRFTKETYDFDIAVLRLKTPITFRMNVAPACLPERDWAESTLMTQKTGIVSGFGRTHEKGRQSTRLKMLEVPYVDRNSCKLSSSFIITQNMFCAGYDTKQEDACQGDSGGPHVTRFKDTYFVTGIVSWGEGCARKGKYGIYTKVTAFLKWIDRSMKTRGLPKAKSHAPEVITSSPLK

Row | SMILES | inhibition (Coagulation factor X [1]) [%] | IC50 (Coagulation factor X [2]) [nM] | IC50 (Coagulation factor X [3]) [nM] | IC50 (Coagulation factor X [4]) [nM] | IC50 (Coagulation factor X [5]) [nM] | IC50 (Coagulation factor X [6]) [nM] | solubility [7] [µg/mL]
1 | CN1CCN(Cc2cccn2-c2ccc(N3C[C@H](CNC(=O)c4ccc(Cl)s4)OC3=O)cc2)CC1 | 71 | 4010 | 3800 | 3900 | 4140 |  | 
2 | O=C(NC[C@H]1CN(c2ccc(-n3c(CN4CCCCC4)cc4ccccc43)cc2)C(=O)O1)c1ccc(Cl)s1 | 52 |  | 11000 | 11500 |  |  | 
3 | O=C(NC[C@H]1CN(c2ccc(-c3nc(CN4CCCC4)cs3)cc2)C(=O)O1)c1ccc(Cl)s1 | 79 | 2710 | 2420 | 2780 | 3040 |  | 
4 | CN(C)Cc1cccn1-c1ccc(N2C[C@H](CNC(=O)c3ccc(Cl)s3)OC2=O)cc1 | 98 | 1200 | 610 | 780 | 1390 | 7.24 | 
5 | CCN(CC)Cc1csc(-c2ccc(N3C[C@H](CNC(=O)c4ccc(Cl)s4)OC3=O)cc2)n1 | 100 | 820 | 510 | 720 | 1030 | 9.46 | 
6 | CN(C)Cc1csc(-c2ccc(N3C[C@H](CNC(=O)c4ccc(Cl)s4)OC3=O)cc2)n1 | 91 | 980 | 870 | 920 | 1240 |  | 
7 | CC1CCN(Cc2cccn2-c2ccc(N3C[C@H](CNC(=O)c4ccc(Cl)s4)OC3=O)cc2)CC1 | 70 | 3530 | 3220 | 3450 | 3780 |  | 
8 | CCN(CC)Cc1cc2ccccc2n1-c1ccc(N2C[C@H](CNC(=O)c3ccc(Cl)s3)OC2=O)cc1 | 61 | 5450 | 5320 | 6020 | 6110 |  | 
9 | O=C(NC[C@H]1CN(c2ccc(-n3cccc3CN3CCC3)cc2)C(=O)O1)c1ccc(Cl)s1 | 92 | 1310 | 700 | 810 | 1520 |  | 
10 | CN(C)Cc1cccn1-c1cc(F)c(N2C[C@H](CNC(=O)c3ccc(Cl)s3)OC2=O)c(F)c1 | 88 | 2310 | 1830 | 1980 | 2560 |  | 
11 | O=C(NC[C@H]1CN(c2ccc(-n3c(CN4CCOCC4)cc4ccccc43)cc2)C(=O)O1)c1ccc(Cl)s1 | 58 | 11200 | 10100 | 11100 |  |  | 25.8 (≈ 46.8 µM)
12 | CN1CCN(Cc2cc3ccccc3n2-c2ccc(N3C[C@H](CNC(=O)c4ccc(Cl)s4)OC3=O)cc2)CC1 | 45 |  | 11300 | 13300 |  |  | 
13 | CCN(CC)Cc1cccn1-c1ccc(N2C[C@H](CNC(=O)c3ccc(Cl)s3)OC2=O)cc1 | 100 | 300 | 150 | 460 | 750 | 2.01 | 6.9 (≈ 14.2 µM)
14 | O=C(NC[C@H]1CN(c2ccc(-n3cccc3CN3CCOCC3)cc2)C(=O)O1)c1ccc(Cl)s1 | 76 | 3310 | 2930 | 3190 | 3520 |  | 
15 | CC1CCN(Cc2cc3ccccc3n2-c2ccc(N3C[C@H](CNC(=O)c4ccc(Cl)s4)OC3=O)cc2)CC1 | 56 | 11900 | 10500 | 12100 | 13100 |  | 
16 | CC1CCN(Cc2csc(-c3ccc(N4C[C@H](CNC(=O)c5ccc(Cl)s5)OC4=O)cc3)n2)CC1 | 68 | 3390 | 3030 | 3780 | 4020 |  | 
17 | O=C(NC[C@H]1CN(c2cc(F)c(-n3cccc3CN3CCCC3)c(F)c2)C(=O)O1)c1ccc(Cl)s1 | 73 | 3060 | 2790 | 2980 | 3670 |  | 20.4 (≈ 39.2 µM)
18 | O=C(NC[C@H]1CN(c2ccc(-n3cccc3CN3CCCCC3)cc2)C(=O)O1)c1ccc(Cl)s1 | 82 | 2850 | 2620 | 2890 | 3230 |  | 
19 | O=C(NC[C@H]1CN(c2ccc(-n3cccc3CN3CCCC3)cc2)C(=O)O1)c1ccc(Cl)s1 | 89 | 1710 | 1420 | 1580 | 1980 |  | 
20 | CCNCc1csc(-c2ccc(N3C[C@H](CNC(=O)c4ccc(Cl)s4)OC3=O)cc2)n1 | 93 | 790 | 650 | 890 | 1160 |  | 
21 | O=C(NC[C@H]1CN(c2ccc(-c3nc(CN4CCCCC4)cs3)cc2)C(=O)O1)c1ccc(Cl)s1 | 72 | 2950 | 2720 | 3120 | 3460 |  | 
22 | CN(C)Cc1cccn1-c1ccc(N2C[C@H](CNC(=O)c3ccc(Cl)s3)OC2=O)cc1F | 90 | 1330 | 650 | 910 | 1580 | 6.58 | 10.2 (≈ 21.4 µM)
23 | CNCc1csc(-c2ccc(N3C[C@H](CNC(=O)c4ccc(Cl)s4)OC3=O)cc2)n1 | 89 | 1870 | 1650 | 1660 | 1910 |  | 
24 | CN1CCN(Cc2csc(-c3ccc(N4C[C@H](CNC(=O)c5ccc(Cl)s5)OC4=O)cc3)n2)CC1 | 56 | 4120 | 3850 | 4230 | 5120 |  | 33.2 (≈ 62.4 µM)
25 | O=C(NC[C@H]1CN(c2ccc(-c3nc(CN4CCOCC4)cs3)cc2)C(=O)O1)c1ccc(Cl)s1 | 62 | 3810 | 3600 | 4060 | 4790 |  | 
26 | CN(C)Cc1cc2ccccc2n1-c1ccc(N2C[C@H](CNC(=O)c3ccc(Cl)s3)OC2=O)cc1 | 69 | 6020 | 5780 | 5920 | 6230 |  | 
27 | O=C(NC[C@H]1CN(c2ccc(N3CCOCC3=O)cc2)C(=O)O1)c1ccc(Cl)s1 [RIVAROXABAN] | 100 |  |  | 510 | 860 |  | 
